Assay results: ChEMBL document CHEMBL1131479, “(R)-3,N-dimethyl-N-[1-methyl-3-(4-methyl-piperidin-1-yl) propyl]benzenesulfonamide: the first selective 5-HT7 receptor antagonist” (J Med Chem, 1998)

Experiments:
[1] = biological target: T1, 5-hydroxytryptamine receptor 7 (Homo sapiens, UniProt P34969); test: Binding affinity towards cloned human 5-hydroxytryptamine 7 receptor expressed in HEK 293 cells using [3H]5-CT; assay type: cell-based, HEK293
In short: (§1)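 Radioligand displacement binding on the receptor source and radioligand named in each line. Each value is the mean of at least two determinations, and every determination lay within 0.2 log unit of that mean.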

[2] = biological target: T2, 5-hydroxytryptamine receptor 1A (Homo sapiens, UniProt P08908); test: The compound was tested for its binding affinity towards cloned human 5-hydroxytryptamine 1A receptor in HEK 293 cells using [3H]8-OH-DPAT.; assay type: cell-based, HEK293; in short: as §1
T2 sequence (P08908 whole entry): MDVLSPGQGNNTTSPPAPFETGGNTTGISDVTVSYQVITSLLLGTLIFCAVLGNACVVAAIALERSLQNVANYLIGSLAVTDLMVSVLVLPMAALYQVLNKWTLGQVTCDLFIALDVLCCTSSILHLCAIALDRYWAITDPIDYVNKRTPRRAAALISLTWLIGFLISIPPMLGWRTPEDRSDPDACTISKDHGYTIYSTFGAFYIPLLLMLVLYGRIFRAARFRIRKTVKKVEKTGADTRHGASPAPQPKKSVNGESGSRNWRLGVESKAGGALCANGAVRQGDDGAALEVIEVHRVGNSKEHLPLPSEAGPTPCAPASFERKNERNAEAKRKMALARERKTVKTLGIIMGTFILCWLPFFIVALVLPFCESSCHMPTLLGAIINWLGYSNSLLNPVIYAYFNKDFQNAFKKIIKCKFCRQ

[3] = biological target: 5-hydroxytryptamine receptor 1B (Homo sapiens, UniProt P28222); test: The compound was tested for its binding affinity towards cloned human 5-hydroxytryptamine 1B receptor in CHO cells using [3H]5-HT; assay type: cell-based
Chain of 5-hydroxytryptamine receptor 1B (P28222 whole entry): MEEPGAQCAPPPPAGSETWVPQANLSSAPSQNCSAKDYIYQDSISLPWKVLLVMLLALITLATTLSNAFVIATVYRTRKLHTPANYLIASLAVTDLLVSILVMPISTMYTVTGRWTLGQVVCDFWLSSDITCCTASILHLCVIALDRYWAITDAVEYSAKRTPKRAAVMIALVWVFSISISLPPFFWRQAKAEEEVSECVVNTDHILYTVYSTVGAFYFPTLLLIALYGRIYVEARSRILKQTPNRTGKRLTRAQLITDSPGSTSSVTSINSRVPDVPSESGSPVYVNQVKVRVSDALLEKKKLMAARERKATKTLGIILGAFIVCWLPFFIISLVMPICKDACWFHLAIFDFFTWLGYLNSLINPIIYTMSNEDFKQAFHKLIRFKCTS
In short: (§2)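 Radioligand displacement on cloned human receptors expressed in the host cell line listed in each line. Values are the mean of at least two determinations, each within 0.2 log unit of the mean.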

[4] = biological target: 5-hydroxytryptamine receptor 1D (Homo sapiens, UniProt P28221); test: The compound was tested for its binding affinity towards cloned human 5-hydroxytryptamine 1D receptor in CHO cells using [3H]5-HT.; assay type: cell-based; in short: as §2
Chain of 5-hydroxytryptamine receptor 1D (P28221 whole entry): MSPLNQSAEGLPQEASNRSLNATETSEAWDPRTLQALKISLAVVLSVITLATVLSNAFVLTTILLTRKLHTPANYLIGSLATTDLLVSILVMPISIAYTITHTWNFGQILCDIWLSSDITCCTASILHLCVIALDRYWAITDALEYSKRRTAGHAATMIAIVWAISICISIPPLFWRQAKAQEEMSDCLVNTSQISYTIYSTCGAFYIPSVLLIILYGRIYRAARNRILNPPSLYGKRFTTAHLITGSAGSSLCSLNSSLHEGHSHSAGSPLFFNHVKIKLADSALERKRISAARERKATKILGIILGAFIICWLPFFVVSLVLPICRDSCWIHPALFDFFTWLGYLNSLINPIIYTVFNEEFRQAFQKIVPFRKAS

[5] = biological target: 5-hydroxytryptamine receptor 1E (Homo sapiens, UniProt P28566); test: The compound was tested for its binding affinity towards cloned human 5-hydroxytryptamine 1E receptor in CHO cells using [3H]5-HT.; assay type: cell-based; in short: as §2
Chain of 5-hydroxytryptamine receptor 1E (P28566 whole entry): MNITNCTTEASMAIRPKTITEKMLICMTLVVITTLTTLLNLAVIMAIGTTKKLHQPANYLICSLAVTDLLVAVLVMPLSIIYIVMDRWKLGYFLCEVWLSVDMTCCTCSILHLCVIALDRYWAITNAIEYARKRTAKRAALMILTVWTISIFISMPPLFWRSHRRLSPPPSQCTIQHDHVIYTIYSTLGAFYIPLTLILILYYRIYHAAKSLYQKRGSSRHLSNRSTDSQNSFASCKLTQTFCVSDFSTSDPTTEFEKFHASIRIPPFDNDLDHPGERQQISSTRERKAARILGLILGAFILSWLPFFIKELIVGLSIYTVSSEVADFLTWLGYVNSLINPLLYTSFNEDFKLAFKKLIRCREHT

[6] = biological target: 5-hydroxytryptamine receptor 2A (Homo sapiens, UniProt P28223); test: The compound was tested for its binding affinity towards cloned human 5-hydroxytryptamine 2A receptor in HEK293 cells using [3H]-ketanserin.; assay type: cell-based; in short: as §2
Chain of 5-hydroxytryptamine receptor 2A (P28223 whole entry): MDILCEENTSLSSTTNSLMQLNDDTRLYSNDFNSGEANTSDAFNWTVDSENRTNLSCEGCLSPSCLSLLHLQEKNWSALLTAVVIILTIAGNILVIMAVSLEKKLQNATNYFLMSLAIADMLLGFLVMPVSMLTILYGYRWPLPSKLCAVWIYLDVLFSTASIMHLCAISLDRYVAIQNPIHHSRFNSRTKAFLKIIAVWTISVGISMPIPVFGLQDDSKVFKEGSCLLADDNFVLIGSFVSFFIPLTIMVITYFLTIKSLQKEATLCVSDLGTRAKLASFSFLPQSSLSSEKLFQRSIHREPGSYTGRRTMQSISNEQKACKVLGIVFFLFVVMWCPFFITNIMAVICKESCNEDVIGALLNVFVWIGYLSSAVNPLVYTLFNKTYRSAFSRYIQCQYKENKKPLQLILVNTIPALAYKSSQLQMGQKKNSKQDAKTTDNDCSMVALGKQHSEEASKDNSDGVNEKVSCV

[7] = biological target: T3, 5-hydroxytryptamine receptor 1F (Homo sapiens, UniProt P30939); test: The compound was tested for its binding affinity towards cloned human 5-hydroxytryptamine 1F receptor in CHO cells using [3H]5-HT.; assay type: cell-based; in short: as §1
T3 sequence (P30939 whole entry): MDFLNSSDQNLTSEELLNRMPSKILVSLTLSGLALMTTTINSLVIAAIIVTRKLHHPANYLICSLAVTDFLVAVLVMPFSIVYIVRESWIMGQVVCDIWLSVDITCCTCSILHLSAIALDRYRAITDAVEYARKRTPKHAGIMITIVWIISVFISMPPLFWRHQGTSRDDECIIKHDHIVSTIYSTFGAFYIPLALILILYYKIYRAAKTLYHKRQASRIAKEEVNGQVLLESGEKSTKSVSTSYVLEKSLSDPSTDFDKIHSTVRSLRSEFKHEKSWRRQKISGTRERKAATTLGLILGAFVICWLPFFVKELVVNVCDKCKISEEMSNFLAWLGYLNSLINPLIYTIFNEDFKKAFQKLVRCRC

[8] = biological target: 5-hydroxytryptamine receptor 2B (Homo sapiens, UniProt P41595); test: The compound was tested for its binding affinity towards cloned human 5-hydroxytryptamine 2B receptors in HEK293 cells using [3H]5-HT.; assay type: cell-based
Chain of 5-hydroxytryptamine receptor 2B (P41595 whole entry): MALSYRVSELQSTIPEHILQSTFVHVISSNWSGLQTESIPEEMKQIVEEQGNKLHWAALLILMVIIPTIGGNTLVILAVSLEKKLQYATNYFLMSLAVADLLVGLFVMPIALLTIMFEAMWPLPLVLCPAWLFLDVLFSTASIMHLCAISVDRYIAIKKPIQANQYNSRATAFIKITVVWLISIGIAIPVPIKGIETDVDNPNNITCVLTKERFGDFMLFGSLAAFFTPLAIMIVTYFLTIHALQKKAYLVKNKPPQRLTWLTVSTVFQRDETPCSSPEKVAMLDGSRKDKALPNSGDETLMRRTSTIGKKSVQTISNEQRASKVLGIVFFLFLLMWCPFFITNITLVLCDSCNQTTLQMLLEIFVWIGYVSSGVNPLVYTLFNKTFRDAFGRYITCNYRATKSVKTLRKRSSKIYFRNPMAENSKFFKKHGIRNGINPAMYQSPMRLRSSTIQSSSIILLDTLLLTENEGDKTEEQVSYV
In short: (§3)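 Radioligand displacement binding on cloned human receptors expressed in HEK 293 cells: 5-HT2B labelled with [3H]-5-HT, 5-HT7 labelled with [3H]-5-CT. Each value is the mean of at least two determinations, each within 0.2 log unit of the mean.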

[9] = biological target: T4, 5-hydroxytryptamine receptor 2C (Homo sapiens, UniProt P28335); test: The compound was tested for its binding affinity towards cloned human 5-hydroxytryptamine 2C receptor in HEK293 cells using [3H]mesulergine.; assay type: cell-based; in short: as §1
T4 sequence (P28335 whole entry): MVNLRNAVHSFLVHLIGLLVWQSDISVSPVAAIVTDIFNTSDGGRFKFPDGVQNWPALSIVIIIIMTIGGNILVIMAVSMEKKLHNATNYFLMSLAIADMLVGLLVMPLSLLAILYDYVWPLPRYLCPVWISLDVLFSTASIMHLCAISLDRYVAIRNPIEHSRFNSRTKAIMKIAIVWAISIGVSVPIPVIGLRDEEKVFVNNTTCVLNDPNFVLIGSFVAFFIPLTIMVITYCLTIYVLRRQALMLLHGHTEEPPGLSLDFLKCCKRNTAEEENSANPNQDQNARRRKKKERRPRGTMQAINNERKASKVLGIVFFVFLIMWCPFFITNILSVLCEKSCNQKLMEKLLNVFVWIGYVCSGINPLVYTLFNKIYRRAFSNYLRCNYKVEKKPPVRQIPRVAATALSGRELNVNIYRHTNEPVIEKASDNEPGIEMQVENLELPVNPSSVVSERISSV

[10] = biological target: T1, 5-hydroxytryptamine receptor 7; test: The compound was tested for its binding affinity towards cloned human 5-hydroxytryptamine 7 receptor in HEK 293 cells using [3H]5-CT.; assay type: cell-based, HEK293; in short: as §3
[11] = biological target: 5-hydroxytryptamine receptor 6 (Homo sapiens, UniProt P50406); test: The compound was tested for its binding affinity towards cloned human 5-hydroxytryptamine 6 receptor in HeLa cells using […].; assay type: cell-based; in short: as §2
Chain of 5-hydroxytryptamine receptor 6 (P50406 whole entry): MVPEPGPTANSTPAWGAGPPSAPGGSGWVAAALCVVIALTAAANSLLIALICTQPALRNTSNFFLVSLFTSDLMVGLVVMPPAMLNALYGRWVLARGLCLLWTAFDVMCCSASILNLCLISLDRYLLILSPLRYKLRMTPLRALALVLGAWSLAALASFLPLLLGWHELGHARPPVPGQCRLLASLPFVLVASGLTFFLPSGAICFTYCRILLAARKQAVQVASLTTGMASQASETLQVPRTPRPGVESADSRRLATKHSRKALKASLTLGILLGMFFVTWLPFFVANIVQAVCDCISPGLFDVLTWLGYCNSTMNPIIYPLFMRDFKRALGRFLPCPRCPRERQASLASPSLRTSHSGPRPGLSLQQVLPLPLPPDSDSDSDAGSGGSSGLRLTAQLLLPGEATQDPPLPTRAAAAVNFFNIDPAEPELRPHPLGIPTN

[12] = biological target: D(2) dopamine receptor (Homo sapiens, UniProt P14416); test: The compound was tested for its binding affinity towards cloned human Dopamine receptor D2 in CHO cells using [125I]iodosulpiride.; assay type: cell-based
Chain of D(2) dopamine receptor (P14416 whole entry): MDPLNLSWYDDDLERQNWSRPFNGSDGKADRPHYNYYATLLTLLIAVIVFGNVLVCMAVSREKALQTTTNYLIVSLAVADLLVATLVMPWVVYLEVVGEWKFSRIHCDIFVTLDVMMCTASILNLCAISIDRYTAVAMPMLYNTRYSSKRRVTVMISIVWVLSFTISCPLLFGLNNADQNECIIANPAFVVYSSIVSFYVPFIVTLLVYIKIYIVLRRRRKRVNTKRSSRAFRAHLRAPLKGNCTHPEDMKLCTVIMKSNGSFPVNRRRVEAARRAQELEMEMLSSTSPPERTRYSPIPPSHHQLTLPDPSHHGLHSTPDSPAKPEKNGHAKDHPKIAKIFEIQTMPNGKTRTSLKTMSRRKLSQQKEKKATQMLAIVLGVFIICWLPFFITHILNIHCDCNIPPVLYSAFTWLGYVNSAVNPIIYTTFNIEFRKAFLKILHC

[13] = biological target: D(3) dopamine receptor (Homo sapiens, UniProt P35462); test: The compound was tested for its binding affinity towards cloned human Dopamine receptor D3 in CHO cells using [125I]iodosulpiride.; assay type: cell-based
Chain of D(3) dopamine receptor (P35462 whole entry): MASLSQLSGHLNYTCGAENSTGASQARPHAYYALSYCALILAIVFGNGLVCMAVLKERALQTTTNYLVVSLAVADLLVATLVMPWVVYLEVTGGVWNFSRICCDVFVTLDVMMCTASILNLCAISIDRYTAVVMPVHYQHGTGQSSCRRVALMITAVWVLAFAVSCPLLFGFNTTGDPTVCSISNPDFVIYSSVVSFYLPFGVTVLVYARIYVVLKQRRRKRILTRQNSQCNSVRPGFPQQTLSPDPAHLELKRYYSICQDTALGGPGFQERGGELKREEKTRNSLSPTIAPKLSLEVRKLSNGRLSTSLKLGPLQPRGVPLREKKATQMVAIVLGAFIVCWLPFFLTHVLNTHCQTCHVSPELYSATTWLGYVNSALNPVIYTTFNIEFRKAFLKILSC

[14] = biological target: T5, Alpha-1B adrenergic receptor (Homo sapiens, UniProt P35368); test: The compound was tested for its binding affinity towards adrenergic alpha-1B receptors
T5 sequence (P35368 whole entry): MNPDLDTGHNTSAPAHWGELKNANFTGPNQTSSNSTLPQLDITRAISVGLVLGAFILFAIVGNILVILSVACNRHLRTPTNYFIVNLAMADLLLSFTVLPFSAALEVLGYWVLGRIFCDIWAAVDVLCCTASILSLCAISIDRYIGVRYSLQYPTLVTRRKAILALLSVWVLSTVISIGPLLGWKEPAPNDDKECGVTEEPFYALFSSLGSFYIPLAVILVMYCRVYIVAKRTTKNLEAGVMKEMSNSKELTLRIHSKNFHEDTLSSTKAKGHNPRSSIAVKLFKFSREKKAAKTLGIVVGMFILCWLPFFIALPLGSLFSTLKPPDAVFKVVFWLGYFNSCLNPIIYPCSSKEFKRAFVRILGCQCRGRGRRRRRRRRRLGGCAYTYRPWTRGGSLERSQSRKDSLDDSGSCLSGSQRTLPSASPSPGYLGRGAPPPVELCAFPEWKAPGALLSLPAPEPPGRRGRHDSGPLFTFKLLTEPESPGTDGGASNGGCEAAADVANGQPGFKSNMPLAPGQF

T1 sequence (P34969 whole entry): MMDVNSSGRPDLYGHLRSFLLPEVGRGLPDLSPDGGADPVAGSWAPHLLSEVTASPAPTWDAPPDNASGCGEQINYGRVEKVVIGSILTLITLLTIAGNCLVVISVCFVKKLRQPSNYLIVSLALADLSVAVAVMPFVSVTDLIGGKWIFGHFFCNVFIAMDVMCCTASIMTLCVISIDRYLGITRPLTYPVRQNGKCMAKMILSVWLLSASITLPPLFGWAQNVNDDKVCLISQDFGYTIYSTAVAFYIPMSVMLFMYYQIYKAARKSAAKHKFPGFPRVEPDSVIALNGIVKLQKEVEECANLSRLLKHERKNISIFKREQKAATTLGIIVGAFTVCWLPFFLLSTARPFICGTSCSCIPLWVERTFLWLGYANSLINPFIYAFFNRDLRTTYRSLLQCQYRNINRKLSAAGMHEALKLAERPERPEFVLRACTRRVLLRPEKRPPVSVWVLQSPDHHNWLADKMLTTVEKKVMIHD

## C[C@@H]1CCCN(CC[C@@H](C)N(C)S(=O)(=O)c2cccc3ccccc23)C1
[1]
  Ki: 126 nM

## CC1CCCN(CCC(C)N(C)S(=O)(=O)c2cccc3ccccc23)C1 (configuration not stated)
[1]
  Ki: 63.1 nM

## C[C@H]1CCCN(CC[C@@H](C)N(C)S(=O)(=O)c2cccc3ccccc23)C1
[1]
  Ki: 631 nM

## C[C@@H]1CCCN(CC[C@H](C)N(C)S(=O)(=O)c2cccc3ccccc23)C1
[1]
  Ki: 1580 nM

## C[C@H]1CCCN(CC[C@H](C)N(C)S(=O)(=O)c2cccc3ccccc23)C1
[1]
  Ki: > 10000 nM

## Cc1cccc(S(=O)(=O)N(C)[C@H](C)CCN2CCC(C)CC2)c1 [SB-258719]
[2]
  Ki: > 7940 nM
[3]
  Ki: > 5010 nM
[4]
  Ki: 3160 nM
[5]
  Ki: > 15800 nM
[6]
  Ki: > 15800 nM
[7]
  Ki: > 6310 nM
[8]
  Ki: > 5010 nM
[9]
  Ki: > 15800 nM
[10]
  Ki: 31.6 nM
[11]
  Ki: > 15800 nM
[12]
  Ki: 3980 nM
[13]
  Ki: 3980 nM
[14]
  Ki: > 15800 nM

## CC1CCN(CC[C@@H](C)N(C)S(=O)(=O)c2ccc(Cl)c(Cl)c2)CC1
[1]
  Ki: 31.6 nM

## CC1CCN(CC[C@@H](C)N(C)S(=O)(=O)c2cccc3ccccc23)CC1
[1]
  Ki: 31.6 nM

## CC1CCN(CC[C@@H](C)N(C)S(=O)(=O)c2ccc(Br)c(Br)c2)CC1
[1]
  Ki: 20 nM

## CC1CCN(CC[C@@H](C)N(C)S(=O)(=O)c2cc(Br)c(Br)s2)CC1
[1]
  Ki: 15.8 nM
